Source: ChEMBL document CHEMBL1212892, “Tirucallane-type alkaloids from the bark of Dysoxylum laxiracemosum” (J Nat Prod, 2010)

How the values were obtained:
Type in all cases: functional, cell-based
MCF7 = experiment: Cytotoxicity against human MCF7 cells after 48 hrs by MTT assay; conditions: MCF7, 48 h
In short: (§1)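 Cells grown in RPMI-1640 or DMEM with 10% FBS, 37 °C, 5% CO2. Adherent cells seeded at 1 × 10^5 cells/mL and left 12 h to attach before dosing; suspension cells seeded just before dosing. Compound at 0.0625, 0.32, 1.6, 8 and 40 µM in triplicate for 48 h, cisplatin positive control. Viability by MTT; IC50 by Reed and Muench method.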

A549 = experiment: Cytotoxicity against human A549 cells after 48 hrs by MTT assay; conditions: A549, 48 h; in short: as §1
SW480 = experiment: Cytotoxicity against human SW480 cells after 48 hrs by MTT assay; conditions: SW480, 48 h; in short: as §1
SMMC-7721 = experiment: Cytotoxicity against human SMMC7721 cells after 48 hrs by MTT assay; conditions: SMMC-7721, 48 h; in short: as §1
HL-60 = experiment: Cytotoxicity against human HL60 cells after 48 hrs by MTT assay; conditions: HL-60, 48 h; in short: as §1

| SMILES | IC50 (MCF7) [µM] | IC50 (A549) [µM] | IC50 (SW480) [µM] | IC50 (SMMC-7721) [µM] | IC50 (HL-60) [µM] |
| --- | --- | --- | --- | --- | --- |
| C=C(C)C(=O)c1cc([C@@H]2CC[C@]3(C)C4=CCC5C(C)(C)[C@H](O)CC[C@]5(C)[C@H]4CC[C@@]23C)c[nH]1 (stereo partly drawn) [LAXIRACEMOSIN E] | 5.1 | 3.7 | 3.7 | 2.7 | 1.5 |
| CC(C)C(=O)c1cc([C@@H]2CC[C@]3(C)C4=CCC5C(C)(C)C(=O)CC[C@]5(C)[C@H]4CC[C@@]23C)c[nH]1 (stereo partly drawn) [LAXIRACEMOSIN B] | > 20 | 13.4 | > 20 | 19 | 12.8 |
| CC(C)(O)C(=O)c1cc([C@@H]2CC[C@]3(C)C4=CCC5C(C)(C)[C@H](O)CC[C@]5(C)[C@H]4CC[C@@]23C)c[nH]1 (stereo partly drawn) [LAXIRACEMOSIN D] | > 20 | > 20 | > 20 | > 20 | 6.8 |
| CC(C)C(=O)c1cc([C@@H]2CC[C@]3(C)C4=CCC5C(C)(C)[C@H](O)CC[C@]5(C)[C@H]4CC[C@@]23C)c[nH]1 (stereo partly drawn) [LAXIRACEMOSIN A] | 16.8 | 5.4 | 7.2 | 9.5 | 3.1 |
| CC1(C)C2CC=C3[C@H](CC[C@@]4(C)[C@H](c5c[nH]c(C=O)c5)CC[C@]34C)[C@@]2(C)CC[C@H]1O (stereo partly drawn) [LAXIRACEMOSIN F] | > 20 | > 20 | > 20 | 15.6 | 15.7 |
